Test [1] is described as follows: Hypoxia cytotoxicity ratio (HCR), calculated by dividing the dose in air by the dose in hypoxia giving 1% control cell survival. The test is classed as functional. An outline of the steps: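 Suspension cultures of V79 cells gassed continuously with pure air or nitrogen (30 min pre-gassing, then 2 h exposure), two flasks per dose, DMSO and nitracrine 0.06 μM controls. Clonogenic survival from plating efficiency relative to control after 7-day colony growth; ratio = air dose over hypoxic dose each giving 1% control survival, from dose-response curves.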

For test [2], the system named is V79. Description: Concentration giving 1% of control V79 cells survival in hypoxia. The format is functional, Cricetulus griseus. In a few lines:
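V79 Chinese hamster lung fibroblasts, trypsinized from exponential monolayers into suspension (2 × 10^4 cells/mL, EMEM + 10% FBS + 10 mM HEPES), gassed with nitrogen 30 min before and throughout 2 h drug exposure; duplicate flasks per dose. Cells replated, colonies (>64 cells) counted after 7 days at 37 °C; dose-response curve gives micromolar dose for 1% of control survival.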

Here are results for 40 molecules from ChEMBL document CHEMBL1128183, “Hypoxia-selective agents derived from 2-quinoxalinecarbonitrile 1,4-di-N-oxides. 2” (1995).

Regarding `CCN(CC)CCNc1c(C#N)[n+]([O-])c2cc(OC)ccc2[n+]1[O-]`, the HCR in test [1] is 100. This molecule returned a Potency in test [2] of 1000 nM.
In the case of `N#Cc1c(N)[n+]([O-])c2ccccc2[n+]1[O-]`, the HCR in test [1] is 80. Also, in test [2], the Potency is 30000 nM.
For `CN(C)CCNc1c(C#N)[n+]([O-])c2cc(Cl)ccc2[n+]1[O-]`, in that order: 100 and 300 nM.
For `N#Cc1c[n+]([O-])c2ccccc2[n+]1[O-]`, in that order: greater than 100 and 5000 nM.
For `Cc1cc2c(cc1C)[n+]([O-])c(C#N)c[n+]2[O-]`, the HCR in test [1] is greater than 7. Further, the Potency in test [2] was 14000 nM.
For `N#Cc1c[n+]([O-])c2ccc(F)cc2[n+]1[O-]`, in that order: greater than 50 and 2000 nM.
Taken in the same sequence, the figures for `Cc1ccc2c(c1)[n+]([O-])c(C#N)c(NCCCN(C)C)[n+]2[O-]` were 300 and 1000 nM.
For `CCN(CC)CCNc1c(C#N)[n+]([O-])c2ccccc2[n+]1[O-]`, in that order: 120 and 900 nM.
As for `N#Cc1c(NCCCN2CCOCC2)[n+]([O-])c2ccc(Cl)cc2[n+]1[O-]`, the HCR in test [1] is given as 300. Besides, the Potency in test [2] was 2000 nM.
Taken in the same sequence, the figures for `COc1ccc2c(c1)[n+]([O-])c(C#N)c(NCCCN(C)C)[n+]2[O-]` were 200 and 2000 nM.
Taken in the same sequence, the figures for `N#Cc1c[n+]([O-])c2ccc(-c3ccc([N+](=O)[O-])cc3)cc2[n+]1[O-]` were 200 and 200 nM.
For `CN(C)CCCNc1c(C#N)[n+]([O-])c2cc(Cl)ccc2[n+]1[O-]`, in that order: 250 and 400 nM.
On to `N#Cc1c[n+]([O-])c2ccc(C(F)(F)F)cc2[n+]1[O-]`, for which the HCR in test [1] is given as 80. The molecule further returned a Potency in test [2] of 6000 nM.
For `CN(CCCNc1c(C#N)[n+]([O-])c2cc(Cl)ccc2[n+]1[O-])CCCNc1c(C#N)[n+]([O-])c2cc(Cl)ccc2[n+]1[O-]`, in that order: 10 and 700 nM.
Taken in the same sequence, the figures for `Cc1ccc2c(c1)[n+]([O-])c(C#N)c[n+]2[O-]` were 200 and 6000 nM.
Taken in the same sequence, the figures for `N#Cc1c(NCCCN2CCOCC2)[n+]([O-])c2cc(Cl)ccc2[n+]1[O-]` were greater than 125 and 800 nM.
On to `N#Cc1c(N)[n+]([O-])c2cc(F)c(F)cc2[n+]1[O-]`, for which the HCR in test [1] was less than 10. Further, in test [2], the Potency was determined as 1000 nM.
Taken in the same sequence, the figures for `N#Cc1c(N)[n+]([O-])c2ccc(C(F)(F)F)cc2[n+]1[O-]` were 75 and 7000 nM.
Regarding `N#Cc1c(N)[n+]([O-])c2cc(Cl)c(Cl)cc2[n+]1[O-]`, in test [1], the HCR is given as 80. In test [2], the Potency came out at 1000 nM.
For `CN(C)CCCNc1c(C#N)[n+]([O-])c2cc(F)ccc2[n+]1[O-]`, in that order: 170 and 600 nM.
Taken in the same sequence, the figures for `CCN(CC)CCNc1c(C#N)[n+]([O-])c2cc(F)ccc2[n+]1[O-]` were 75 and 400 nM.
Taken in the same sequence, the figures for `CN(C)CCCNc1c(C#N)[n+]([O-])c2cc(C(F)(F)F)ccc2[n+]1[O-]` were 340 and 300 nM.
With `N#Cc1c(NCCO)[n+]([O-])c2ccc(Cl)cc2[n+]1[O-]`, in test [1], the HCR was 75. The Potency in test [2] worked out at 4000 nM.
Taken in the same sequence, the figures for `N#Cc1c[n+]([O-])c2cc(F)c(F)cc2[n+]1[O-]` were 5 and 300 nM.
Taken in the same sequence, the figures for `CCN(CC)CCNc1c(C#N)[n+]([O-])c2cc(C(F)(F)F)ccc2[n+]1[O-]` were 50 and 600 nM.
Taken in the same sequence, the figures for `N#Cc1c[n+]([O-])c2cc(Cl)c(Cl)cc2[n+]1[O-]` were 10 and 700 nM.
Consider `CCN(CC)CCNc1c(C#N)[n+]([O-])c2cc(Cl)ccc2[n+]1[O-]`, for which the HCR in test [1] was 40. The molecule further came in with a Potency in test [2] of 500 nM.
Turning to `CN(C)CCCNc1c(C#N)[n+]([O-])c2ccccc2[n+]1[O-]`, the HCR in test [1] is recorded as 300. Further, in test [2], the Potency was 1000 nM.
Taken in the same sequence, the figures for `N#Cc1c(N)[n+]([O-])c2ccc(F)cc2[n+]1[O-]` were 100 and 15000 nM.
Taken in the same sequence, the figures for `N#Cc1c(N)[n+]([O-])c2ccc(Cl)cc2[n+]1[O-]` were 150 and 9000 nM.
Taken in the same sequence, the figures for `COc1ccc2c(c1)[n+]([O-])c(C#N)c[n+]2[O-]` were greater than 200 and 5000 nM.
On to `CCN(CC)CCNc1c(C#N)[n+]([O-])c2cc(C)ccc2[n+]1[O-]`, for which the HCR in test [1] was 100. Further, in test [2], the Potency came out at 3000 nM.
For `N#Cc1c[n+]([O-])c2ccc(Cl)cc2[n+]1[O-]`, in that order: 30 and 3000 nM.
For `COc1cc2c(cc1Cl)[n+]([O-])cc(C#N)[n+]2[O-]`, in that order: greater than 50 and 400 nM.
For `Nc1n[n+]([O-])c2ccccc2[n+]1[O-]` [TIRAPAZAMINE], the HCR in test [1] is listed as 75. Moreover, the Potency in test [2] amounted to 30000 nM.
Taken in the same sequence, the figures for `N#Cc1c(NCCCn2ccnc2)[n+]([O-])c2ccc(Cl)cc2[n+]1[O-]` were greater than 50 and 2000 nM.
As to `Cc1c(C#N)[n+]([O-])c2ccccc2[n+]1[O-]`, the HCR in test [1] is recorded as 15. Also, in test [2], the Potency was found to be 10000 nM.
Taken in the same sequence, the figures for `COc1ccc2c(c1)[n+]([O-])c(C#N)c(N)[n+]2[O-]` were greater than 10 and 30000 nM.
For `N#Cc1c(N)[n+]([O-])c2ccc(-c3ccc([N+](=O)[O-])cc3)cc2[n+]1[O-]`, in that order: 15 and 4000 nM.
For `COc1cc2c(cc1Cl)[n+]([O-])c(N)c(C#N)[n+]2[O-]`, in that order: less than 10 and 10000 nM.
